Experimental data taken from ChEMBL document CHEMBL1140517, “Synthesis, antifungal and antimycobacterial activities of new bis-imidazole derivatives, and prediction of their binding to P450(14DM) by molecular docking and MM/PBSA method” (2007).
Values after ≈ are worked out from the molar mass of the structure shown.

Columns and labels:
Assay type in all cases: functional
Nakaseomyces glabratus [1] = assay: Antimicrobial activity against Candida glabrata 123 after 24 hrs
Method in brief: (§1)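 Broth MIC against clinical Candida isolates (C. albicans 3038 and C. glabrata 123). Compounds were taken from 4 mg/mL DMSO stock solutions (stock, not final concentration). Miconazole and amphotericin B served as reference compounds. Each MIC was determined twice in duplicate experiments and read after 24 h and 48 h of incubation.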

[2] = tested on: Mycobacterium tuberculosis; assay: Antimicrobial activity against Mycobacterium tuberculosis H37Rv after 24 hrs
Nakaseomyces glabratus [3] = assay: Antimicrobial activity against Candida glabrata 123 after 48 hrs; method in brief: as §1
Candida albicans [4] = assay: Antimicrobial activity against Candida albicans 3038 after 24 hrs; method in brief: as §1
Candida albicans [5] = assay: Antimicrobial activity against Candida albicans 3038 after 48 hrs; method in brief: as §1
[6] = tested on: Mycobacterium tuberculosis; assay: Antimicrobial activity against Mycobacterium tuberculosis H37Rv assessed per disk after 24 hrs

SMILES	MIC (Nakaseomyces glabratus [1])	MIC [2]	MIC (Nakaseomyces glabratus [3])	MIC (Candida albicans [4])	MIC (Candida albicans [5])	MIC [6]
O=C(c1ccc(Cl)s1)C(Cn1ccnc1)Cn1ccnc1	64 µg/mL (≈ 199 µM)	16 µg/mL (≈ 49.9 µM)	128 µg/mL (≈ 399 µM)	64 µg/mL (≈ 199 µM)	64 µg/mL (≈ 199 µM)	–
O=C(c1ccc([N+](=O)[O-])cc1)C(Cn1ccnc1)Cn1ccnc1	128 µg/mL (≈ 393 µM)	64 µg/mL (≈ 197 µM)	> 128 µg/mL	128 µg/mL (≈ 393 µM)	> 128 µg/mL	–
O=C(c1cccs1)C(Cn1ccnc1)Cn1ccnc1	128 µg/mL (≈ 447 µM)	16 µg/mL (≈ 55.9 µM)	128 µg/mL (≈ 447 µM)	128 µg/mL (≈ 447 µM)	128 µg/mL (≈ 447 µM)	–
O=C(c1ccc(F)cc1)C(Cn1ccnc1)Cn1ccnc1	128 µg/mL (≈ 429 µM)	16 µg/mL (≈ 53.6 µM)	128 µg/mL (≈ 429 µM)	64 µg/mL (≈ 215 µM)	128 µg/mL (≈ 429 µM)	–
O=C(c1ccc(-c2ccccc2)cc1)C(Cn1ccnc1)Cn1ccnc1	4 µg/mL (≈ 11.2 µM)	8 µg/mL (≈ 22.4 µM)	8 µg/mL (≈ 22.4 µM)	2 µg/mL (≈ 5.61 µM)	4 µg/mL (≈ 11.2 µM)	–
C[C@@H]1[C@H](O)[C@@H](C)/C=C/C=C/C=C/C=C/C=C/C=C/C=C/[C@H](O[C@@H]2O[C@H](C)[C@@H](O)[C@H](N)[C@@H]2O)C[C@@H]2O[C@](O)(C[C@@H](O)C[C@@H](O)[C@H](O)CC[C@@H](O)C[C@@H](O)CC(=O)O[C@H]1C)C[C@H](O)[C@H]2C(=O)O [AMPHOTERICIN B]	0.5 µg/mL (≈ 0.541 µM)	–	2 µg/mL (≈ 2.16 µM)	1 µg/mL (≈ 1.08 µM)	2 µg/mL (≈ 2.16 µM)	–
OC(c1ccc(Br)cc1)C(Cn1ccnc1)Cn1ccnc1 (stereo not drawn)	128 µg/mL (≈ 354 µM)	8 µg/mL (≈ 22.1 µM)	–	128 µg/mL (≈ 354 µM)	> 128 µg/mL	–
Cc1ccc(C(=O)C(Cn2ccnc2)Cn2ccnc2)cc1	128 µg/mL (≈ 435 µM)	8 µg/mL (≈ 27.2 µM)	128 µg/mL (≈ 435 µM)	64 µg/mL (≈ 217 µM)	128 µg/mL (≈ 435 µM)	–
COc1ccc(C(=O)C(Cn2ccnc2)Cn2ccnc2)cc1	128 µg/mL (≈ 412 µM)	16 µg/mL (≈ 51.6 µM)	128 µg/mL (≈ 412 µM)	64 µg/mL (≈ 206 µM)	128 µg/mL (≈ 412 µM)	–
Clc1ccc(COC(Cn2ccnc2)c2ccc(Cl)cc2Cl)c(Cl)c1 (stereo not drawn) [MICONAZOLE]	1.25 µg/mL (≈ 3 µM)	–	2.5 µg/mL (≈ 6.01 µM)	2.5 µg/mL (≈ 6.01 µM)	5 µg/mL (≈ 12 µM)	–
O=C(c1ccc(Br)cc1)C(Cn1ccnc1)Cn1ccnc1	32 µg/mL (≈ 89.1 µM)	16 µg/mL (≈ 44.5 µM)	64 µg/mL (≈ 178 µM)	16 µg/mL (≈ 44.5 µM)	32 µg/mL (≈ 89.1 µM)	–
COc1ccc(C(O)C(Cn2ccnc2)Cn2ccnc2)cc1 (stereo not drawn)	128 µg/mL (≈ 410 µM)	64 µg/mL (≈ 205 µM)	> 128 µg/mL	128 µg/mL (≈ 410 µM)	> 128 µg/mL	–
O=C(c1ccccc1)C(Cn1ccnc1)Cn1ccnc1	128 µg/mL (≈ 457 µM)	16 µg/mL (≈ 57.1 µM)	128 µg/mL (≈ 457 µM)	64 µg/mL (≈ 228 µM)	64 µg/mL (≈ 228 µM)	–
O=C(c1ccc(Cl)cc1)C(Cn1ccnc1)Cn1ccnc1	32 µg/mL (≈ 102 µM)	16 µg/mL (≈ 50.8 µM)	64 µg/mL (≈ 203 µM)	16 µg/mL (≈ 50.8 µM)	32 µg/mL (≈ 102 µM)	–
O=C(c1ccc(Br)s1)C(Cn1ccnc1)Cn1ccnc1	64 µg/mL (≈ 175 µM)	16 µg/mL (≈ 43.8 µM)	128 µg/mL (≈ 350 µM)	64 µg/mL (≈ 175 µM)	64 µg/mL (≈ 175 µM)	–
CO[C@H]1/C=C/O[C@@]2(C)Oc3c(C)c(O)c4c(O)c(c(/C=N/N5CCN(C)CC5)c(O)c4c3C2=O)NC(=O)/C(C)=C\C=C\[C@H](C)[C@H](O)[C@@H](C)[C@@H](O)[C@@H](C)[C@H](OC(C)=O)[C@@H]1C [RIFAMPIN]	–	–	–	–	–	1 mg
